# What was measured:
# Assay type in all cases: functional
# [1] = tested on: Meyerozyma guilliermondii; assay: Evaluation of In vitro antifungal activity against Candida guilliermondii 26 by broth macro dilution method
# Summary of the method: (§1)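 Yeast MIC and MFC by broth macrodilution per NCCLS M27-P in RPMI-1640 buffered with 0.165 M MOPS. Fluconazole in sterile water, other drugs in DMSO. C. parapsilosis ATCC 22019 is the reference strain in each run. MIC is the lowest concentration with turbidity ≤ the 80% inhibition standard. For MFC, 0.04 mL from clear tubes is plated on Sabouraud agar; MFC is the lowest concentration giving ≤1 colony.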
# Mus musculus [2] = assay: In vivo evaluation of % survival rate after peroral administration on 3rd day at dose 0.5 mg/kg(as a water solution in (hydroxypropyl -beta-cyclodextrin)); conditions: route oral
# Summary of the method: (§2)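 Groups of 10 male mice were infected iv with 0.2 mL of C. albicans at (2-8) × 10^7 cfu/mL. Oral doses were given at 1, 4 and 24 h post-infection. Vehicle-only controls were included, with at least 90% control mortality by day 3. Percent survival was recorded on days 3, 5, 7 and 9.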
# Nakaseomyces glabratus [3] = assay: Evaluation of In vitro antifungal activity against Torulopsis glabrata 78 by broth macro dilution method; summary of the method: as §1
# Aspergillus niger = assay: In vitro evaluation of minimum inhibitory concentration against Aspergillus niger 18
# Summary of the method: (§3)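 Stocks are 800 μg/mL in 50% ethanol. Each plate gets 10 μL of inoculum at 10^5 cfu/mL. Incubation at 25 °C, 48 h for yeasts and 120 h for dermatophytes and molds. Organisms are ATCC strains or clinical isolates.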
# Nakaseomyces glabratus [4] = assay: In vitro evaluation of minimum inhibitory concentration against Torulopsis glabrata 78; summary of the method: as §3
# Rhodotorula mucilaginosa = assay: In vitro evaluation of minimum inhibitory concentration against Rhodotorula rubra 16; summary of the method: as §3
# Mus musculus [5] = assay: In vivo evaluation of % survival rate after peroral administration on 7th day at dose 0.5 mg/kg(as a water solution in (hydroxypropyl -beta-cyclodextrin)); conditions: route oral; summary of the method: as §2
# Candida tropicalis = assay: Evaluation of In vitro antifungal activity against Candida tropicalis 50 by broth macro dilution method; summary of the method: as §1
# Aspergillus fumigatus = assay: In vitro evaluation of minimum inhibitory concentration against Aspergillus fumigatus 33; summary of the method: as §3
# Pichia kudriavzevii = assay: Evaluation of In vitro antifungal activity against Candida krusei C64 by broth macro dilution method; summary of the method: as §1
# Candida albicans [6] = assay: In vivo evaluation of minimum inhibitory concentration against Candida albicans 60
# Summary of the method: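 Broth macrodilution MIC following NCCLS M27-P, in RPMI-1640 buffered with 0.165 M MOPS. Fluconazole was dissolved in water and other drugs in DMSO. C. parapsilosis ATCC 22019 served as the reference strain in every run. MIC was the lowest concentration giving turbidity at or below the 80% inhibition standard.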
# Candida albicans [7] = assay: Evaluation of In vitro antifungal activity against Candida albicans C56 by broth macro dilution method; summary of the method: as §1
# Candida parapsilosis [8] = assay: Evaluation of In vitro antifungal activity against Candida parapsilosis ATCC 22019 by broth macro dilution method; conditions: Lodderomyces parapsilosis; summary of the method: as §1
# Mus musculus [9] = assay: In vivo evaluation of % survival rate after peroral administration on 7th day at dose 0.5 mg/kg; conditions: route oral, 0.5 mg/kg
# Candida parapsilosis [10] = assay: Evaluation of In vitro antifungal activity against Candida parapsilosis 2.07 by broth macro dilution method; conditions: Lodderomyces parapsilosis; summary of the method: as §1
# [11] = tested on: Meyerozyma guilliermondii; assay: In vitro evaluation of minimum inhibitory concentration against Candida guilliermondii 26; summary of the method: as §3
# Trichophyton rubrum = assay: IIn vitro evaluation of minimum inhibitory concentration against Trichophyton rubrum 90; summary of the method: as §3
# Candida albicans [12] = assay: In vitro evaluation of minimum inhibitory concentration against Candida albicans 76; summary of the method: as §3
# Microsporum canis = assay: In vitro evaluation of minimum inhibitory concentration against Microsporum canis 47; summary of the method: as §3
# Kluyveromyces marxianus = assay: In vitro evaluation of minimum inhibitory concentration against Candida pseudotropicalis 13; summary of the method: as §3
# Candida albicans [13] = assay: Evaluation of In vitro antifungal activity against Candida albicans ATCC 10231 by broth macro dilution method; summary of the method: as §1
# Candida parapsilosis [14] = assay: Evaluation of In vitro antifungal activity against Candida parapsilosis C292 by broth macro dilution method; conditions: Lodderomyces parapsilosis; summary of the method: as §1
# Mus musculus [15] = assay: In vivo evaluation of % survival rate after peroral administration on 9th day at dose 0.5 mg/kg(as a water solution in (hydroxypropyl -beta-cyclodextrin)); conditions: route oral; summary of the method: as §2
# Candida albicans [16] = assay: Evaluation of In vitro antifungal activity against Candida albicans C52 by broth macro dilution method; summary of the method: as §1
# Aspergillus flavus = assay: In vitro evaluation of minimum inhibitory concentration against Aspergillus flavus 19; summary of the method: as §3
smiles,measurement,setting,value
C[C@H]1N(C(=O)c2ccc(C(F)(F)F)cc2)CCO[C@@]1(Cn1cncn1)c1ccc(F)cc1F (stereo in doubt; (-)-41),MFC,[1],> 64 µg/mL
same,MIC,[1],8 µg/mL
same,survival at 0.5 mg/kg,Mus musculus [2],100%
same,MFC,Nakaseomyces glabratus [3],> 64 µg/mL
same,MIC,Nakaseomyces glabratus [3],16 µg/mL
same,MIC,Aspergillus niger,80 µg/mL
same,MIC,Nakaseomyces glabratus [4],10 µg/mL
same,MIC,Rhodotorula mucilaginosa,5 µg/mL
same,survival at 0.5 mg/kg,Mus musculus [5],60%
same,MFC,Candida tropicalis,> 64 µg/mL
same,MIC,Candida tropicalis,16 µg/mL
same,MIC,Aspergillus fumigatus,40 µg/mL
same,MFC,Pichia kudriavzevii,> 64 µg/mL
same,MIC,Pichia kudriavzevii,32 µg/mL
same,MIC,Candida albicans [6],0.31 µg/mL
same,MFC,Candida albicans [7],> 64 µg/mL
same,MIC,Candida albicans [7],0.125 µg/mL
same,MFC,Candida parapsilosis [8],4 µg/mL
same,MIC,Candida parapsilosis [8],2 µg/mL
same,Survival,Mus musculus [9],70%
same,MFC,Candida parapsilosis [10],> 64 µg/mL
same,MIC,Candida parapsilosis [10],1 µg/mL
same,MIC,[11],20 µg/mL
same,MIC,Trichophyton rubrum,10 µg/mL
same,MIC,Candida albicans [12],1.25 µg/mL
same,MIC,Microsporum canis,20 µg/mL
same,MIC,Kluyveromyces marxianus,40 µg/mL
same,MFC,Candida albicans [13],> 64 µg/mL
same,MIC,Candida albicans [13],0.25 µg/mL
same,MFC,Candida parapsilosis [14],> 64 µg/mL
same,MIC,Candida parapsilosis [14],2 µg/mL
same,survival at 0.5 mg/kg,Mus musculus [15],30%
same,MFC,Candida albicans [16],> 64 µg/mL
same,MIC,Candida albicans [16],0.125 µg/mL
same,MIC,Aspergillus flavus,40 µg/mL

# Source: ChEMBL document CHEMBL1128448, “Synthesis and antifungal activity of new azole derivatives containing an N-acylmorpholine ring” (1995)
